Experiments:
MDA-MB-231 [1] = assay: Induction of apoptosis in human MDA-MB-231 cells assessed as necrotic cells at 2.2 uM incubated for 48 hrs AnnexinV/ propidium iodide staining based flow cytometry (Rvb= 0.54%); assay type: functional
MDA-MB-231 [2] = assay: Induction of apoptosis in human MDA-MB-231 cells assessed as early apoptotic cells at 2.2 uM incubated for 48 hrs AnnexinV/ propidium iodide staining based flow cytometry (Rvb= 0.3%); assay type: functional
MDA-MB-231 [3] = assay: Induction of apoptosis in human MDA-MB-231 cells assessed as necrotic cells at 1.76 uM incubated for 48 hrs AnnexinV/ propidium iodide staining based flow cytometry (Rvb= 0.54%); assay type: functional
MDA-MB-231 [4] = assay: Inhibition of colony formation in human MDA-MB-231 cells assessed as decrease in size of colony forming cells at 0.44 to 3.52 uM incubated for 48 hrs by crystal violet staining based assay; assay type: functional, cell-based; conditions: dose 0.44-3.52 µM, DDE = dose-dependent effect
Outline: (§1)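 Colony formation, MDA-MB-231: 800 cells/well, three replicate wells per group, grown 5–7 days at 37 °C, 5% CO2 until 30–50-cell clusters formed. Drug then added for 24, 48 or 72 h. Washed with cold PBS, fixed in 4% paraformaldehyde 30 min, stained with 0.5% crystal violet, imaged, colonies counted; n = 3.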

MDA-MB-231 [5] = assay: Inhibition of colony formation in human MDA-MB-231 cells assessed as decrease in number of colony forming cells at 1.76 uM incubated upto 72 hrs by crystal violet staining based assay; assay type: functional, cell-based; conditions: TDE = time-dependent effect; outline: as §1
HepG2 = assay: Antitumor activity against human HepG2 cells assessed as inhibit cell proliferation incubated for 72 hrs by CCK-8 assay; assay type: functional, cell-based; conditions: HepG2, 72 h
Outline: (§2)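 CCK8 viability readout. Culture media: HCC1937, A549, HeLa and GTL-16 in RPMI 1640; MDA-MB-231, MCF-7 and HepG2 in high-glucose DMEM; all with 10% FBS and penicillin/streptomycin, 37 °C, 5% CO2. 4×10^3–6×10^3 cells/well, 24 h, then compounds in serum-free medium, 72 h at 37 °C. 10% CCK8, 2 h, OD 450/630 nm. Five wells per group; IC50 from inhibition rate; three independent experiments, mean ± SD.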

MDA-MB-231 [6] = assay: Induction of apoptosis in human MDA-MB-231 cells assessed as necrotic cells at 0.88 uM incubated for 48 hrs AnnexinV/ propidium iodide staining based flow cytometry (Rvb= 0.54%); assay type: functional
MDA-MB-231 [7] = assay: Induction of apoptosis in human MDA-MB-231 cells assessed as early apoptotic cells at 0.88 uM incubated for 48 hrs AnnexinV/ propidium iodide staining based flow cytometry (Rvb= 0.3%); assay type: functional
GTL 16 cell line = assay: Antitumor activity against human GTL 16 cell line assessed as inhibit cell proliferation incubated for 72 hrs by CCK-8 assay; assay type: functional, cell-based; conditions: GTL 16, 72 h; outline: as §2
MDA-MB-231 [8] = assay: Induction of apoptosis in human MDA-MB-231 cells assessed as viable cells at 1.76 uM incubated for 48 hrs AnnexinV/ propidium iodide staining based flow cytometry (Rvb= 99.02%); assay type: functional; conditions: read-out: Activity
MDA-MB-231 [9] = assay: Inhibition of PI3K/AKT signalling pathway in human MDA-MB-231 cells assessed as decrease in phosphorylated PI3K level at 1 to 10 uM incubated for 48 hrs by western blot analysis; assay type: cell-based; conditions: dose 1-10 µM, DDE = dose-dependent effect
Outline: (§3)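 MDA-MB-231 treated at 1, 5 and 10 μM at 37 °C, then lysed in RIPA/PMSF for 30 min at 0 °C and cleared at 14 000 × g, 4 °C. Protein quantified by BCA; 40 μg resolved by SDS-PAGE and transferred to PVDF. Blocked in 5% skim milk, primary antibody overnight at 4 °C, secondary 2 h at room temperature, chemiluminescent imaging.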

MDA-MB-231 [10] = assay: Induction of apoptosis in human MDA-MB-231 cells assessed as early apoptotic cells at 3.52 uM incubated for 48 hrs AnnexinV/ propidium iodide staining based flow cytometry (Rvb= 0.3%); assay type: functional
MDA-MB-231 [11] = assay: Induction of apoptosis in human MDA-MB-231 cells assessed as chromatin concentration and margination at 0.88 to 3.52 uM incubated for 48 hrs by Hoechst 33258 staining based fluorescence microscopic analysis; assay type: functional, cell-based; conditions: dose 0.88-3.52 µM, DDE = dose-dependent effect
Outline: (§4)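 MDA-MB-231 seeded at 2×10^5–3×10^5 per well and incubated overnight (37 °C, 5% CO2). Exposed to compound for 48 h. Fixed in methanol 30 min, then stained with Hoechst 33258 for 30 min at room temperature in the dark. Nuclear morphology scored by fluorescence microscopy; n = 3, mean ± SD.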

MDA-MB-231 [12] = assay: Induction of apoptosis in human MDA-MB-231 cells assessed as downregulation of Bcl-2 expression at 1 to 10 uM incubated for 48 hrs by western blot analysis; assay type: functional, cell-based; conditions: dose 1-10 µM, DDE = dose-dependent effect; outline: as §3
MDA-MB-231 [13] = assay: Induction of apoptosis in human MDA-MB-231 cells assessed as late apoptotic cells at 7.04 uM incubated for 48 hrs AnnexinV/ propidium iodide staining based flow cytometry (Rvb= 0.40%); assay type: functional
MDA-MB-231 [14] = assay: Induction of apoptosis in human MDA-MB-231 cells assessed as early apoptotic cells at 7.04 uM incubated for 48 hrs AnnexinV/ propidium iodide staining based flow cytometry (Rvb= 0.3%); assay type: functional
MDA-MB-231 [15] = assay: Inhibition of colony formation in human MDA-MB-231 cells assessed as decrease in size of colony forming cells at 1.76 uM incubated upto 72 hrs by crystal violet staining based assay; assay type: functional, cell-based; conditions: TDE = time-dependent effect; outline: as §1
MDA-MB-231 [16] = assay: Induction of apoptosis in human MDA-MB-231 cells assessed as necrotic cells at 3.52 uM incubated for 48 hrs AnnexinV/ propidium iodide staining based flow cytometry (Rvb= 0.54%); assay type: functional
MCF7 = assay: Antitumor activity against human MCF7 cells assessed as inhibit cell proliferation incubated for 72 hrs by CCK-8 assay; assay type: functional, cell-based; conditions: MCF7, 72 h; outline: as §2
HeLa = assay: Antitumor activity against human HeLa cells assessed as inhibit cell proliferation incubated for 72 hrs by CCK-8 assay; assay type: functional, cell-based; outline: as §2
MDA-MB-231 [17] = assay: Induction of apoptosis in human MDA-MB-231 cells assessed as increase in apoptotic bodies at 0.88 to 3.52 uM incubated for 48 hrs by Hoechst 33258 staining based fluorescence microscopic analysis; assay type: functional, cell-based; conditions: dose 0.88-3.52 µM, DDE = dose-dependent effect; outline: as §4
MDA-MB-231 [18] = assay: Inhibition of colony formation in human MDA-MB-231 cells assessed as decrease in number of colony forming cells at 0.44 to 3.52 incubated for 48 hrs by crystal violet staining based assay; assay type: functional, cell-based; conditions: DDE = dose-dependent effect; outline: as §1
MDA-MB-231 [19] = assay: Induction of cell cycle arrest in human MDA-MB-231 cells assessed as decrease in G2/M phase at 0.88 to 3.52 uM incubated for 48 hrs by flow cytometry; assay type: functional, cell-based; conditions: dose 0.88-3.52 µM, DDE = dose-dependent effect
Outline: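 Cell cycle of MDA-MB-231 after 48 h exposure: trypsinised and washed in PBS, about 1×10^6 cells/mL. Fixed overnight in pre-cooled 70% ethanol at 4 °C, then resuspended in PBS and filtered through 200-mesh nylon. Flow cytometry with 488 nm excitation gave G0/G1, S and G2/M percentages; n = 3, mean ± SD.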

MDA-MB-231 [20] = assay: Induction of apoptosis in human MDA-MB-231 cells assessed as viable cells at 0.88 uM incubated for 48 hrs AnnexinV/ propidium iodide staining based flow cytometry (Rvb= 99.02%); assay type: functional; conditions: read-out: Activity

IC50 (HepG2): 4.61 µM
IC50 (MCF7): 2.89 µM
IC50 (HeLa): 4.08 µM
Structure (SMILES): O=C(Nc1cccc(-c2oc3cc(-c4ccc(F)cc4)ccc3c(=O)c2O)c1)c1ccc(Cl)nc1
Activity (MDA-MB-231 [1]): 1.53%
Activity (MDA-MB-231 [2]): 7.49%
Activity (MDA-MB-231 [3]): 0.86%
inhibition (MDA-MB-231 [4]): Dde
inhibition (MDA-MB-231 [5]): Tde
Activity (MDA-MB-231 [6]): 0.63%
Activity (MDA-MB-231 [7]): 1.48%
IC50 (GTL 16 cell line): 7.52 µM
viability at 1.76 µM (MDA-MB-231 [8]): 45.8%
inhibition (MDA-MB-231 [9]): Dde
Activity (MDA-MB-231 [10]): 15.04%
Activity (MDA-MB-231 [11]): Dde
Activity (MDA-MB-231 [12]): Dde
Activity (MDA-MB-231 [13]): 68.54%
Activity (MDA-MB-231 [14]): 23.85%
inhibition (MDA-MB-231 [15]): Tde
Activity (MDA-MB-231 [16]): 2.1%
Activity (MDA-MB-231 [17]): Dde
inhibition (MDA-MB-231 [18]): Dde
Activity (MDA-MB-231 [19]): Dde
viability at 0.88 µM (MDA-MB-231 [20]): 74.3%

Reference: ChEMBL document CHEMBL5104204, “Synthesis and in vitro anticancer evaluation of novel flavonoid-based amide derivatives as regulators of the PI3K/AKT signal pathway for TNBC treatment” (RSC Med Chem, 2022)
